Assay results as given in ChEMBL document CHEMBL1126751, “Studies on quinazolines. 5. 2,3-dihydroimidazo[1,2-c]quinazoline derivatives: a novel class of potent and selective alpha 1-adrenoceptor antagonists and antihypertensive agents” (J Med Chem, 1993).
One block for each molecule: values may come before it. The source made the active and inactive calls. The calls are words filed in the database; no cut-off is given here.

Tests used:
[1] = target: T1, Adrenergic receptor alpha-1 (Rattus norvegicus, UniProt P15823+P23944+P43140); assay: Binding affinity against alpha-1 adrenergic receptor by measuring displacement of [3H]prazosin from rat brain cortex membranes (in vitro).; format: cell membranes, Membrane
T1 sequence (P15823 whole entry): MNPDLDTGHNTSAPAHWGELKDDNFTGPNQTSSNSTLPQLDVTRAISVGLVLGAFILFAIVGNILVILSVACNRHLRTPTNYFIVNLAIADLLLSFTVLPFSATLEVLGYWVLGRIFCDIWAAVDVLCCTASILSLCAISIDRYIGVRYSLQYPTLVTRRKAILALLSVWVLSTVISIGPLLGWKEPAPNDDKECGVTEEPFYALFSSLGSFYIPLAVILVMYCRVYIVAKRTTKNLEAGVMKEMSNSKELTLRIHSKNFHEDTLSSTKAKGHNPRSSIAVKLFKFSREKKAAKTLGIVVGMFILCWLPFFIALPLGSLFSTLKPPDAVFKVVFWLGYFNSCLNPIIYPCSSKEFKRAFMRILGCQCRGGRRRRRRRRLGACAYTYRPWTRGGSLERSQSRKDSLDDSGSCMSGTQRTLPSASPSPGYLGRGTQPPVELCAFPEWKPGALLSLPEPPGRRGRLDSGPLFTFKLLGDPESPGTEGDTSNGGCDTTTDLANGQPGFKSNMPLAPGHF
T1 sequence (P23944 whole entry): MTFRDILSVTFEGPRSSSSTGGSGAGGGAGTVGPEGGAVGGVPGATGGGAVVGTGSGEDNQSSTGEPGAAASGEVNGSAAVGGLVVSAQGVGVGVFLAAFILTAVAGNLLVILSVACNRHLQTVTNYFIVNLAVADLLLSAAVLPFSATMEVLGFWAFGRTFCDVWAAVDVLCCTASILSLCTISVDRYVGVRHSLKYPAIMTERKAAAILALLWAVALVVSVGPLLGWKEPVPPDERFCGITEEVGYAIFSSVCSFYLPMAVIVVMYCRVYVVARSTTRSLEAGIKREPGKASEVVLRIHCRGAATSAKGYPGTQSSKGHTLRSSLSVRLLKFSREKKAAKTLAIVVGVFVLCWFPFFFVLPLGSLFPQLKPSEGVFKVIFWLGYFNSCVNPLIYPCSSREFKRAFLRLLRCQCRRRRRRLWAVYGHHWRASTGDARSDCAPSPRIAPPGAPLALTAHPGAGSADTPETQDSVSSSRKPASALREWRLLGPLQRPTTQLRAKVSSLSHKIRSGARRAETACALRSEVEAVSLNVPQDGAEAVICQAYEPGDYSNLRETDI
T1 sequence (P43140 whole entry): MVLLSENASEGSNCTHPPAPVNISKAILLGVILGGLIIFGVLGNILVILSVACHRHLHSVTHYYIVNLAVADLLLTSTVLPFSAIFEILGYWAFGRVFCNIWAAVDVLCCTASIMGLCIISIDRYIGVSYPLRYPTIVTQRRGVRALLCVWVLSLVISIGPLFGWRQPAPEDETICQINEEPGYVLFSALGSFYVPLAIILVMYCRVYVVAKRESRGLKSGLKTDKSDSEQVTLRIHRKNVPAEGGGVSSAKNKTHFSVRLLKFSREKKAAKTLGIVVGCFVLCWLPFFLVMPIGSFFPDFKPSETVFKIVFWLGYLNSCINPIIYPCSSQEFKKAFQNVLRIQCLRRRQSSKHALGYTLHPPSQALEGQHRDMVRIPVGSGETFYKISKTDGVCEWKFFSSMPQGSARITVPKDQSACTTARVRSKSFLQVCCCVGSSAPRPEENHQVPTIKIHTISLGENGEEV

Rattus norvegicus [2] = assay: Blood pressure lowering activity in spontaneously hypertensive rats (SHR) after 6 hours of administration (iv) of dose of 1.0 mg/kg […]; format: functional
Rattus norvegicus [3] = assay: Blood pressure lowering activity in spontaneously hypertensive rats (SHR) after 1 hour of administration (iv) of dose of 1.0 mg/kg […]; format: functional
Rattus norvegicus [4] = assay: Blood pressure lowering activity in spontaneously hypertensive rats (SHR) after 1 hour of administration (iv) of dose of 4.0 mg/kg; Did not last more than 1/2 hr […]; format: functional, organism-based; design: dose 4 mg/kg
Rattus norvegicus [5] = assay: Blood pressure lowering activity in spontaneously hypertensive rats (SHR) after 6 hour of administration (iv) of dose of 4.0 mg/kg; Did not last more than 1/2 hr […]; format: functional, organism-based; design: dose 4 mg/kg
[6] = target: T2, Adrenergic receptor alpha-2 (Rattus norvegicus, UniProt P22086+P19328+P22909); assay: Binding affinity against alpha-2 adrenergic receptor by measuring displacement of [3H]clonidine from rat brain cortex membranes (in vitro).; format: cell membranes, Membrane
T2 sequence (P22086 whole entry): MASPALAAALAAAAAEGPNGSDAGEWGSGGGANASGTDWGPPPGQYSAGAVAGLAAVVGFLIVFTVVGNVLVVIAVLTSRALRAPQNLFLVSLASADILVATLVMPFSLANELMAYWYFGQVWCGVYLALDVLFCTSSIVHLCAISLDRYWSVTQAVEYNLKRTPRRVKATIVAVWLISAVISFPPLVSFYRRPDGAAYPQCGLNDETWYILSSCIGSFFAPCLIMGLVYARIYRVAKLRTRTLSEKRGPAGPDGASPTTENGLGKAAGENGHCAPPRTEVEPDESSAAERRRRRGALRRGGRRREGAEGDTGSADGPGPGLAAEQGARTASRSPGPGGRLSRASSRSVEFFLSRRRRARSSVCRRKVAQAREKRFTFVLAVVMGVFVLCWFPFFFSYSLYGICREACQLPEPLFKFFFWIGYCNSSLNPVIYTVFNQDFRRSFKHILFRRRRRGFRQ
T2 sequence (P19328 whole entry): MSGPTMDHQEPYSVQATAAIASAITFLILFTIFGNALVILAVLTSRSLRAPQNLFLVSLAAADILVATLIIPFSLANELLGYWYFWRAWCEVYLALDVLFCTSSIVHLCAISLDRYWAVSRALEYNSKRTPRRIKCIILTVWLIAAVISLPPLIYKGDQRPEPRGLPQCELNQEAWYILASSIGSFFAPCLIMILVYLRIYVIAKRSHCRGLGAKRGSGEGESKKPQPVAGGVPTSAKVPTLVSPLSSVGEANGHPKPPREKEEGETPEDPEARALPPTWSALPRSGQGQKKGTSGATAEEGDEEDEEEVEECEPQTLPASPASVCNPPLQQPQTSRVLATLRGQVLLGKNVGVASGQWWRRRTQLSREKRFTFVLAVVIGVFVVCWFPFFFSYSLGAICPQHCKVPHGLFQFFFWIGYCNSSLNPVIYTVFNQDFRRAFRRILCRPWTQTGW
T2 sequence (P22909 whole entry): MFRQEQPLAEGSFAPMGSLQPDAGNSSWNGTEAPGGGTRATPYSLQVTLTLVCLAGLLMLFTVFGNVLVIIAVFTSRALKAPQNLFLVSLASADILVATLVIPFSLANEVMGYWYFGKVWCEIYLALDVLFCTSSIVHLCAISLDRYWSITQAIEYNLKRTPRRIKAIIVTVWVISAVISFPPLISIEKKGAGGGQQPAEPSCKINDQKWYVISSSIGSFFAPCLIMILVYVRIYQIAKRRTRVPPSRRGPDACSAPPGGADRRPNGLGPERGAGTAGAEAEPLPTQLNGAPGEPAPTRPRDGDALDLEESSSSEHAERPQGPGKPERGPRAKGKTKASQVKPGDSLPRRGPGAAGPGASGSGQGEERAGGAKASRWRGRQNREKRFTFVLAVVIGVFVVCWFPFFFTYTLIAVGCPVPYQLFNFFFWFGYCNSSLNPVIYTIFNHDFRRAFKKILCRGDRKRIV

Rattus norvegicus [7] = assay: Blood pressure lowering activity in spontaneously hypertensive rats (SHR) after 6 hours of administration (iv) of dose of 0.5 mg/kg; format: functional
Rattus norvegicus [8] = assay: Blood pressure lowering activity in spontaneously hypertensive rats (SHR) after 6 hours of administration (iv) of dose of 1.0 mg/kg; format: functional
Rattus norvegicus [9] = assay: Blood pressure lowering activity in spontaneously hypertensive rats (SHR) after 1 hour of administration (iv) of dose of 1.0 mg/kg; format: functional
Rattus norvegicus [10] = assay: Blood pressure lowering activity in spontaneously hypertensive rats (SHR) after 1 hour of administration (iv) of dose of 0.5 mg/kg; format: functional
Rattus norvegicus [11] = assay: Blood pressure lowering activity in spontaneously hypertensive rats (SHR) after 6 hours of administration (iv) of dose of 2.0 mg/kg […]; format: functional
Rattus norvegicus [12] = assay: Blood pressure lowering activity in spontaneously hypertensive rats (SHR) after 1 hour of administration (iv) of dose of 0.5 mg/kg […]; format: functional
Rattus norvegicus [13] = assay: Blood pressure lowering activity in spontaneously hypertensive rats (SHR) after 6 hours of administration (iv) of dose of 0.5 mg/kg […]; format: functional
Rattus norvegicus [14] = assay: Blood pressure lowering activity in spontaneously hypertensive rats (SHR) after 1 hour of administration (iv) of dose of 2.0 mg/kg […]; format: functional
[15] = target: T1, Adrenergic receptor alpha-1; assay: Alpha-1 antagonistic activity against phenylephrine in rat aorta; format: functional, tissue-based
Rattus norvegicus [16] = assay: Blood pressure lowering activity in spontaneously hypertensive rats (SHR) after 6 hours of administration (iv) of dose of 0.5 mg/kg; Did not last more than 1/2 hr […]; format: functional, organism-based; design: dose 0.5 mg/kg
Rattus norvegicus [17] = assay: Blood pressure lowering activity in spontaneously hypertensive rats (SHR) after 1 hour of administration (iv) of dose of 0.5 mg/kg; Did not last more than 1/2 hr […]; format: functional, organism-based; design: dose 0.5 mg/kg
Rattus norvegicus [18] = assay: Inhibitory concentration against phenylephrine in conscious spontaneously […] rats (SHR); format: functional, organism-based
Rattus norvegicus [19] = assay: Blood pressure lowering activity in spontaneously hypertensive rats (SHR) after 6 hours of administration (iv) of dose of 0.25 mg/kg; format: functional
Method in brief: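 Anesthetized spontaneously hypertensive rats of either sex, 250–300 g (pentobarbital sodium 40–50 mg/kg ip). Compound given iv via cannulated femoral vein. Arterial pressure recorded via right femoral artery cannula with pressure transducer, body temperature held at 37.5 °C. Value is maximum change in mean blood pressure (mmHg) at the time point. Groups of four to six animals.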

Rattus norvegicus [20] = assay: Inhibitory concentration against 5-HT in conscious spontaneously […] rats (SHR); format: functional, organism-based
[21] = target: T1, Adrenergic receptor alpha-1; assay: Alpha-1-antagonistic activity against phenylephrine in rat aorta; format: functional, tissue-based
Rattus norvegicus [22] = assay: Blood pressure lowering in spontaneously hypertensive rats (SHR) after 1 hour of administration (iv) of dose of 4.0 mg/kg […]; format: functional

Compound: CN1C(=O)N2C(=NCC2CN2CCN(c3ccccc3)CC2)c2ccccc21 (stereo not drawn)
Ki [1]: 15 nM
MBP (Rattus norvegicus [2]): -20 mmHg
MBP (Rattus norvegicus [3]): -23.3 mmHg

Compound: CN1C(=O)N2C(=NCC2CN2CCN(c3ccccc3Cl)CC2)c2ccccc21 (stereo not drawn)
Ki [6]: 810 nM
MBP (Rattus norvegicus [11]): -14 mmHg
Ki [1]: 0.068 nM
MBP (Rattus norvegicus [12]): -8.3 mmHg
MBP (Rattus norvegicus [13]): -5.9 mmHg
MBP (Rattus norvegicus [14]): -24 mmHg

Compound: COc1ccccc1N1CCN(CCn2c(=O)[nH]c3ccccc3c2=O)CC1
Ki [6]: 1599 nM
Ki [1]: 0.25 nM
MBP (Rattus norvegicus [12]): -33.9 mmHg
MBP (Rattus norvegicus [13]): -31.7 mmHg
pA2 [15]: 9.63

Compound: COc1ccccc1N1CCN(CC2CN=C3c4ccccc4NC(=O)N32)CC1 (stereo not drawn)
Ki [6]: 593 nM
Ki [1]: 0.21 nM
MBP (Rattus norvegicus [16]): inactive
MBP (Rattus norvegicus [17]): inactive

Compound: O=C1Nc2ccccc2C2=NC(CN3CCN(Cc4ccc5c(c4)OCO5)CC3)CN12 (stereo not drawn)
MBP (Rattus norvegicus [4]): inactive
Ki [1]: > 100 nM
MBP (Rattus norvegicus [5]): inactive

Compound: O=C(c1ccc(F)cc1)C1CCN(CCn2c(=O)[nH]c3ccccc3c2=O)CC1 [KETANSERIN]
IC50 (Rattus norvegicus [18]): 5.73 nM
IC50 (Rattus norvegicus [20]): 27.8 nM

Continued, in another order:

Ki [1]: > 100 nM
Compound: COc1ccc(N2CCN(CC3CN4C(=O)Nc5ccccc5C4=N3)CC2)cc1 (stereo not drawn)
MBP (Rattus norvegicus [4]): inactive
MBP (Rattus norvegicus [5]): inactive

Ki [6]: 3166 nM
Ki [1]: 1.1 nM
Compound: O=C1Nc2ccccc2C2=NC(CN3CCN(c4ccccc4Cl)CC3)CN12 (stereo not drawn)
MBP (Rattus norvegicus [7]): -5.7 mmHg
MBP (Rattus norvegicus [8]): -12.6 mmHg
MBP (Rattus norvegicus [9]): -40.7 mmHg
MBP (Rattus norvegicus [10]): -25.5 mmHg

Ki [6]: 3860 nM
Ki [1]: 2.01 nM
IC50 (Rattus norvegicus [18]): 0.44 nM
IC50 (Rattus norvegicus [20]): 0.36 nM
pA2 [21]: 9.82
Compound: O=C1Nc2ccccc2C2=NC(CN3CCN(c4ccccc4)CC3)CN12 (stereo not drawn)
MBP (Rattus norvegicus [7]): -32.5 mmHg
MBP (Rattus norvegicus [8]): -44.5 mmHg
MBP (Rattus norvegicus [9]): -57.5 mmHg
MBP (Rattus norvegicus [19]): -8.75 mmHg
MBP (Rattus norvegicus [10]): -49.3 mmHg

Ki [6]: > 10000 nM
Ki [1]: 850 nM
Compound: O=C1Nc2ccccc2C2=NC(CN3CCN(Cc4ccccc4)CC3)CN12 (stereo not drawn)
MBP (Rattus norvegicus [22]): -43.7 mmHg

Ki [6]: 3450 nM
Ki [1]: 1.3 nM
Compound: COc1ccccc1N1CCN(CC2CN3C(=O)Nc4ccccc4C3=N2)CC1 (stereo not drawn)
MBP (Rattus norvegicus [7]): -18.8 mmHg
MBP (Rattus norvegicus [10]): -20 mmHg

Ki [6]: 3334 nM
Ki [1]: 10.5 nM
Compound: CN1C(=O)N2CC(CN3CCN(c4ccccc4)CC3)N=C2c2ccccc21 (stereo not drawn)
MBP (Rattus norvegicus [16]): inactive
MBP (Rattus norvegicus [17]): inactive
